Calls of active or inactive are those of the source. No cut-off for these calls is given here.
Assays:
[1] = Inhibition of bovine brain tubulin assembly after 20 mins
Bos taurus = organism: Bos taurus; experiment: Displacement of [3H]colchicine from bovine brain tubulin at 5 uM after 10 mins
[2] = Cytotoxicity against human melanoma cells after 48 hrs; assay type: functional; conditions: Melanoma cell
[3] = Inhibition of nox4 expression in human B1647 cells at 10 uM after 24 hrs by Western blot analysis relative to control; assay type: functional
Method in brief: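 B1647 cells treated 24 h at 10 µM. Lysates (40 µg protein per lane) run on 10% SDS-PAGE and transferred to nitrocellulose. Blots probed with anti-Nox4, with β-tubulin as loading control, and detected by chemiluminescence. Bands quantified by densitometry in arbitrary units relative to control; three independent experiments.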

[4] = Cytotoxicity against human leukemia cells after 48 hrs; assay type: functional; conditions: Leukemia cell
[5] = Cytotoxicity against human NSCLC cells after 48 hrs; assay type: functional
Method in brief: (§1)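 NCI 60-cell panel, values averaged per subpanel. Compounds were dissolved in DMSO and first screened at a single 10⁻⁵ M dose. Active ones then went to five concentrations at ten-fold dilutions, top 10⁻⁴ M (10⁻³ M for some), with 48 h exposure.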

[6] = Cytotoxicity against human prostate cancer cells after 48 hrs; assay type: functional; conditions: Cancer cell lines
Method in brief: as §1

[7] = Cytotoxicity against human renal cancer cells after 48 hrs; assay type: functional; conditions: Cancer cell lines
[8] = Cytotoxicity against human ovarian cancer cells after 48 hrs; assay type: functional; conditions: Cancer cell lines
Method in brief: as §1

[9] = Cytotoxicity against human breast cancer cells after 48 hrs; assay type: functional; conditions: Cancer cell lines
Method in brief: as §1

B1647 = experiment: Cytotoxicity against human B1647 cells at 5 to 10 uM after 24 hrs by MTT assay; assay type: functional, cell-based
Method in brief: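 B1647 human AML cells grown in IMDM with 5% human serum (37 °C, 5% CO2); 10⁶ cells per well in 1 mL exposed to 5 or 10 µM compound (DMSO) for 24 h. MTT 0.5 mg/mL added for 4 h at 37 °C, formazan dissolved overnight in 10% SDS/0.01 M HCl, A570 read. Four independent experiments.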

[10] = target: T1, NADPH oxidase 4 (Homo sapiens) (UniProt Q9NPH5); experiment: Inhibition of NOX4 in human B1647 cells assessed as reduction of ROS production after 20 mins by DCFH-DA fluorescence assay; assay type: cell-based; conditions: in the assay text read “after 30 mins” for “after 20 mins”
T1 sequence (whole entry): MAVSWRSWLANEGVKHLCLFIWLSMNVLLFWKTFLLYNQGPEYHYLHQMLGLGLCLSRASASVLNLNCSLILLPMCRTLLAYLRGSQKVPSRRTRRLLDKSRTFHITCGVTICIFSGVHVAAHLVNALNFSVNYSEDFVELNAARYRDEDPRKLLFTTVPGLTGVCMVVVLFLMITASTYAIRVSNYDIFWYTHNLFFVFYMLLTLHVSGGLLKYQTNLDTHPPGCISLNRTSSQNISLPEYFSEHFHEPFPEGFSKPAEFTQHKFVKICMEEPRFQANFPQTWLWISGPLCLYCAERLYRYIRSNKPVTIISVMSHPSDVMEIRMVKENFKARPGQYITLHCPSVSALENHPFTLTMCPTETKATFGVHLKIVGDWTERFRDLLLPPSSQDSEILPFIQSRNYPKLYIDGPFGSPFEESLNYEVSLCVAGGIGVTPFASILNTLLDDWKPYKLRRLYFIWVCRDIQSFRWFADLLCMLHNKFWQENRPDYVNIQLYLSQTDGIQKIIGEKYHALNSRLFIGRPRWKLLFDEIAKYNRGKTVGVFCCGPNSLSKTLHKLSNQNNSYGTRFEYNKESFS
Method in brief: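 B1647 cells given compound (DMSO) at 5 or 10 µM for 30 min, then at 1 × 10⁶/mL washed twice in PBS and loaded with 5 µM DCFH-DA for 20 min at 37 °C. DCF fluorescence read in multiwell plate; four independent experiments.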

[11] = Cytotoxicity against human colon cancer cells after 48 hrs; assay type: functional; conditions: Cancer cell lines
Method in brief: as §1

[12] = Cytotoxicity against human CNS cancer cells after 48 hrs; assay type: functional; conditions: Cancer cell lines
Method in brief: as §1

[13] = target: T1, NADPH oxidase 4 (Homo sapiens); experiment: Inhibition of NOX4 in human nox2 silenced B1647 cells assessed as reduction of ROS production at 50 nM after 20 mins by DCFH-DA fluorescence assay; assay type: cell-based; conditions: 5 or 10 uM, in the assay text read “at 5 or 10 uM after 30 mins” for “at 50 nM after 20 mins”
Method in brief: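 B1647 cells nucleofected with Nox2 siRNA or scrambled siRNA (final 50 nM), used after 24–48 h. Compound treatment for 30 min, then 5 µM DCFH-DA loading for 20 min at 37 °C and DCF fluorescence read. Scrambled cells served as control.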

[14] = read-out: LC50 (the source's name)

| Compound | IC50 [1] [µM] | inhibition (Bos taurus) [%] | GI50 [2] [µM] | fold change (FC) [3] | GI50 [4] [µM] | GI50 [5] [µM] | TGI [5] [µM] | GI50 [6] [µM] | GI50 [7] [µM] | TGI [7] [µM] | GI50 [8] [µM] | TGI [8] [µM] | GI50 [9] [µM] | TGI [9] [µM] | Activity (B1647) | inhibition [10] | GI50 [11] [µM] | GI50 [12] [µM] | TGI [12] [µM] | inhibition [13] | also measured |
| --- | --- | --- | --- | --- | --- | --- | --- | --- | --- | --- | --- | --- | --- | --- | --- | --- | --- | --- | --- | --- | --- |
| COc1ccc2c(c1)/C(=C\c1cc(OC)c(OC)c(OC)c1)C(=O)N2 | 6.1 | 35 | – | – | – | – | – | – | – | – | – | – | – | – | – | – | – | – | – | – | – |
| COc1cc(/N=C2\C(=O)N(Cc3ccccc3)c3ccccc32)cc(OC)c1OC | 3.3 | 31 | – | – | – | – | – | – | – | – | – | – | – | – | – | – | – | – | – | – | – |
| COc1cc(/C=C2\C(=O)Nc3ccc(Br)cc32)cc(OC)c1OC | > 20 | – | 10.2 | 0.86 | 2.1 | 9.5 | 77.6 | 11 | 14.1 | 75.9 | 17 | 69.2 | 3.2 | 45.7 | Active | Dose-dependent effect | 6.2 | 14.8 | 56.2 | Active | – |
| COc1cc(/C=C2/C(=O)Nc3cc(C)c(O)cc32)cc(OC)c1OC | > 20 | – | 3.6 | 0.64 | 1.8 | 5.7 | 31.6 | 3.9 | 7.1 | 25.1 | 7.1 | 37.1 | 2.5 | 14.4 | Active | Dose-dependent effect | 4 | 5.2 | 25.7 | Active | TGI [2]: 16.6 µM; CC50 [2, 14]: 53.7 µM; CC50 [4, 14]: 70.8 µM; CC50 [5, 14]: 79.4 µM; TGI [6]: 30.9 µM; CC50 [6, 14]: 91.2 µM; LC50 [7]: 66.1 µM; CC50 [8, 14]: 87.1 µM; LC50 [9]: 74.1 µM; LC50 [11]: 53.7 µM; TGI [11]: 18.2 µM; LC50 [12]: 85.1 µM |
